KCNQ1 inh: human KCNQ1 channel inhibition. P51787. CHO-K1 KCNQ1, FluxOR thallium flux fluorescence; hits give high values. B-score at 10 µM. 310,000 tested, 1.3% active;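 active = compounds whose thallium flux B-score, printed positive for inhibition, exceeds three library SD while starting fluorescence stays within three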;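 note: channel opened by potassium depolarization with thallium stimulus after 20 min compound exposure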
KCNQ1 pot: potentiators or activators of human KCNQ1 potassium channel | CHO-K1 KCNQ1, thallium flux FluxOR fluorescence; hits give high values | P51787 | 310,000 tested, 0.35% active | B-score at 10 µM;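 active = fluorescence ratio B-score, a plate-corrected score, at least three library SD, with initial intensity B-score within 5 SD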
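Assay system: CHO-K1 cells stably expressing KCNQ1; Medium: assay buffer with matched DMSO; Also added: K+/Tl+ depolarizing stimulus; Dosing: single dose; Timing: dye 90 min, compound 20 min, room temperature; Measured by: kinetic FluxOR thallium fluorescence, 10-s 1-Hz baseline, 110-s post-stimulus read; Read-out: peak-minus-minimum fluorescence over initial fluorescence, negative-control normalized, B-scored.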
hERG rescue: shields human hERG channel from block by proarrhythmic agents; activation (rescue from dofetilide block), less the hit threshold, % at 10 µM; Q12809; CHO-hERG, FluxOR thallium flux, dofetilide IC70 present; 310,000 tested, 0.51% active; AID 1511;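 active = activation above the mean of controls blocked by dofetilide plus 5 SD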;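 note: thallium influx through hERG after potassium depolarization seen as dye fluorescence rise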
KCNK9 inh: blocks the human KCNK9 two-pore domain potassium channel. Q9NPC2. HEK293 KCNK9, FluxOR thallium flux fluorescence; hits give low values. B-score at 10 µM. 310,000 tested, 1.2% active. AID 488922;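 active = ratio B-score over 3 SD below the library mean, with starting fluorescence within 5 SD of its mean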;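 note: negative B-score means less thallium flux so channel inhibition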
KCNK3 block: human KCNK3 channel inhibition, primary screen; O14649; CHO-KCNK3 thallium flux, FluxOR fluorescence; hits give low values; B-score at 10 µM; 340,000 tested, 0.84% active; AID 602410;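 active = B-score under library mean minus 4 SD, starting fluorescence ratio at most library mean plus 5 SD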;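 note: more negative B-score means stronger inhibition of thallium flux through KCNK3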
Target sequence (O14649 whole entry, looked up): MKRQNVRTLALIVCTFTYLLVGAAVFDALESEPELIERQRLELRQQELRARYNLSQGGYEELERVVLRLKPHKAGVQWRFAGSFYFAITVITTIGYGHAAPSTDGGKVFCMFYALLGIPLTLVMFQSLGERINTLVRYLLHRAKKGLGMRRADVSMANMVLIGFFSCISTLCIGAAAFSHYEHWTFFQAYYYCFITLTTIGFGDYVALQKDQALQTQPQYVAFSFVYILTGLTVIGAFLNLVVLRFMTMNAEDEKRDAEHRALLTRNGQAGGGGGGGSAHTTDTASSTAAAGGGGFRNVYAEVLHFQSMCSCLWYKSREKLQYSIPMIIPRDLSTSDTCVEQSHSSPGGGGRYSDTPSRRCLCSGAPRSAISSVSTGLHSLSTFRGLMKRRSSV
KCNK9 inh conf: confirmation of human KCNK9 potassium channel inhibitors. HEK293 KCNK9 cells, FluxOR thallium flux fluorescence. inhibition, % at 10 µM. 4,900 tested, 43% active. shares compounds with KCNK9 inh;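 active = thallium signal inhibited by more than 5 SD of the compound-free buffer control wells, on both duplicate plates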
Kir21 sel: mouse Kir2.1 off-target activity of KCNK9 modulators. shares compounds with KCNK9 inh. Kir2.1 cells, FluxOR thallium flux fluorescence. inhibition, % at 10 µM. 4,900 tested, 4% active. AID 492993;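 active = thallium signal drop more than 5 SD beyond the mean of the no-compound control wells, seen in both duplicate plates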;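 note: signal is fluorescence rise after thallium addition divided by baseline fluorescence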
KCNK9 uninduced: non-induced cell nonspecific activity of KCNK9 modulators | shares compounds with KCNK9 inh | non-induced KCNK9-HEK293, FluxOR thallium flux | inhibition, % at 10 µM | 4,900 tested, 40% active | AID 492997;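 active = thallium signal drop beyond 5 SD of the untreated control mean, on both duplicate plates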
Hits are given with their value; – = inactive; · = not tested or not shown. The list is not random: actives were taken first. Their share in the collection is about 3.1%.

SMILES	KCNQ1 inh	KCNQ1 pot	hERG rescue	KCNK9 inh	KCNK3 block	KCNK9 inh conf	Kir21 sel	KCNK9 uninduced
CC(C)=CCC/C(C)=C/CC/C(C)=C/COc1ccc2ccc(=O)oc2c1	·	·	·	·	–	·	·	·
Cc1ccc(SCc2c(C#N)c3ccccc3n2C)cc1	–	–	–	-11.5	-9.85	57.0%	–	46.0%
Nc1nc(Nc2ccc(Cl)cc2)nc(NCc2ccco2)c1[N+](=O)[O-]	–	–	–	–	–	·	·	·
Cc1nc2sccn2c(=O)c1Br	–	–	–	–	–	·	·	·
CCOC(=O)c1c(NS(=O)(=O)c2ccc(Br)cc2)sc2c1CCC2	–	56	62	–	–	–	–	–
COCC(=O)N1C[C@H]2CON(C)[C@H]2C[C@H]1c1cccc(-c2ccc(C#N)cc2)c1	·	·	·	·	–	·	·	·
CN1CCN(C(=S)c2cn(Cc3ccc(Br)cc3)c3ccccc23)CC1	–	–	–	–	–	·	·	·
CN(C1CCCCC1)S(=O)(=O)c1cccc(C(=O)OCC(=O)NC2CCCc3ccccc32)c1 (stereo not drawn)	–	–	–	-9.5	–	56%	–	–
CCOc1ccc(OCCN2CCCCC2)cc1	–	–	–	–	–	·	·	·
COc1ccc(OCCOC(=O)CNC(=O)c2cccc(C)c2)cc1	–	–	–	–	–	·	·	·
CCN(N=O)c1ccc(C=C2C=Cc3ccccc32)cc1	·	·	·	·	–	·	·	·
CC(C)(C)c1cc(OC(=O)C2CCCC2)ccc1O	–	–	–	-8.2	–	58%	–	–
Cc1ccc(NC(=O)CCc2c(C)nc3ncnn3c2C)cc1	–	–	–	–	–	·	·	·
Cc1cccc(Nc2nc(-c3ccc4c(c3)OCCO4)cs2)c1	–	–	–	–	–	–	–	–
CC(C)OC(=O)CN1CCN(C2c3ccccc3-c3ccccc32)CC1	–	–	–	–	–	–	–	–
C(=N\N(Cc1ccccc1)c1ccccc1)/c1ccco1	–	–	–	-8.09	–	–	–	42.0%
Cc1ccc(/C=C2\SC(=S)N(c3c(C)n(C)n(-c4ccccc4)c3=O)C2=O)cc1	–	–	–	–	–	–	–	–
CC(Cc1n[nH]c(=S)o1)c1ccccc1 (stereo not drawn)	–	–	–	–	–	·	·	·
CCCCC(=O)N(c1ccc(C(=O)O)cc1)c1nc(-c2ccc(Cl)cc2)c(CC)s1	–	–	–	–	–	–	–	–
O=C(CSc1nnc(-c2ccncc2)o1)NC1C2CC3CC(C2)CC1C3 (stereo not drawn)	–	–	–	–	–	·	·	·
Cc1onc(-c2ccccc2)c1C(=O)NC1CCC(C)CC1 (stereo not drawn)	·	·	·	·	–	·	·	·
c1csc(-c2noc(COc3ccc4c(c3)CCCC4)n2)c1	–	–	–	–	–	–	–	–
Cc1noc(C)c1S(=O)(=O)Nc1ccc(O)c2c(=O)cc(-c3ccccc3Cl)oc12	–	–	–	–	–	–	–	–
CCOC(=O)c1ccccc1N/C=C/C(=O)c1cccs1	–	–	–	-9.8	–	50%	–	39%
COc1cc2cc(C#N)c(SCC(=O)Nc3cc(C)on3)nc2cc1OC	–	–	–	–	–	·	·	·
SMILES	KCNQ1 inh	KCNQ1 pot	hERG rescue	KCNK9 inh	KCNK3 block	KCNK9 inh conf	Kir21 sel	KCNK9 uninduced
COc1ccc(Cl)cc1NC(=O)CNCc1cccs1	–	–	–	–	–	·	·	·
CC(=O)Nc1ccc(CN2CCCCCCC2)cc1	–	–	–	–	–	·	·	·
COc1cc(OC)cc(C(=O)N2CCN(Cc3ccc4c(c3)OCO4)CC2)c1	–	–	–	–	–	·	·	·
CNC(=O)CSc1nnc(-c2ccccn2)n1Cc1ccco1	–	–	–	–	–	·	·	·
CCCCNC(=O)c1cccc(S(=O)(=O)N2CC3(C)CC2CC(C)(C)C3)c1 (stereo not drawn)	·	·	·	·	–	·	·	·
CCN(CC(=O)NC(=O)NC1CCCCC1)Cc1ccccc1	–	–	–	–	–	–	–	–
COc1ccc(-c2nnc(NC(=O)C3CCCN3S(=O)(=O)c3cccs3)o2)cc1 (stereo not drawn)	–	–	–	–	–	·	·	·
CCOC(=O)c1cnc(-n2nc(C)cc2C)nc1NNc1ncc(-c2ccccc2)cn1	–	–	–	–	·	·	·	·
O=C(N/N=C/c1cc(Br)ccc1OC(=O)c1ccc(Br)cc1)c1ccncc1	–	–	–	-12	–	45%	–	34%
CC(C)(C)c1ccc(/C=N/NC(=S)NC2CCCCC2)cc1	–	–	–	–	–	–	–	–
c1ccc(CSc2nnc(-c3sccc3-n3cccc3)o2)cc1	–	–	–	-8.3	–	–	–	35%
CC(On1c(-c2ccccc2)nc2ccc(Cl)cc21)C(=O)O (stereo not drawn)	–	–	–	–	–	·	·	·
Cc1nnc(-c2ccccc2)c(=O)n1/N=C/c1c(O)ccc2ccccc12	8	–	–	-8.8	–	38%	–	34%
Cc1ccc(Sc2c(C#N)c(-c3ccccc3)nn2C)cc1	6	–	–	-9.8	–	56%	–	40%
N#C/C(=C\c1c(Cl)cccc1Cl)c1nc2ccccc2[nH]1	–	–	–	-8.8	–	46%	–	–
COc1ccc(OC)c(NC(=O)COC(=O)[C@H](Cc2ccccc2)NC(=O)c2ccco2)c1	·	·	·	·	–	·	·	·
CCCCc1nnc(NC(=O)Cc2ccc(S(=O)(=O)N3CCOCC3)s2)s1	·	·	·	·	–	·	·	·
Cc1oc(-c2cccc(C(F)(F)F)c2)nc1CN1CCN(c2ccccn2)CC1	–	–	–	–	–	–	–	–
COc1ccc(C=C(c2nc3ccccc3s2)c2nc3ccccc3s2)cc1O	–	–	–	–	–	·	·	·
O=C(Nc1ccccc1)Nc1ccc(-n2ccc(C(F)(F)F)n2)cc1	6	–	–	-9	–	48%	–	–
CCOc1ccccc1NC1=C(Cl)C(=O)N(c2ccc(OC)cc2)C1=O	–	–	–	-16.6	–	64.0%	–	41.5%
Cc1ccccc1Nc1nnc(SCC2CCCCO2)s1 (stereo not drawn)	–	–	–	-8.8	–	–	–	–
Cc1c(/C(O)=C2\C(=O)C(=O)N(CCCN(C)C)C2c2ccco2)cnn1-c1ccccc1 (stereo not drawn)	·	·	·	·	–	·	·	·
CC(C(=O)Nc1cccnc1)c1ccc([N+](=O)[O-])cc1 (stereo not drawn)	–	–	–	–	–	·	·	·
